{"source": "ChEMBL document CHEMBL5705901", "about": "“Exploiting selective BCL-2 family inhibitors to dissect cell survival dependencies and define improved strategies for cancer therapy” (Sci Transl Med, 2015)", "key": {"[1]": {"test_system": "MDA-MB-231", "experiment": "Antitumor activity against LC3 positive human MDA-MB-231 cells xenografted in SCID mouse assessed as tumor growth delay at 25 mg/kg, po administered daily for 14 days relative to control", "type": "functional", "details": "time 14 day", "summary_of_the_method": "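MDA-MB-231 LC3 metastatic breast cancer xenograft, 10 mice per group, with a vehicle control. Dosing: oral agent 25 mg/kg daily for 14 days; docetaxel 7.5 mg/kg iv once; combination gives both regimens. Mean tumor volumes tracked. TGImax = 100(1 − Tv/Cv) from mean treated vs control volumes. TGD = 100(T/C − 1) from median times to reach 1 cm3.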"}, "[2]": {"test_system": "OVCAR-5", "experiment": "Synergistic antitumor activity against human OVCAR-5 cells xenografted in po dosed SCID mouse assessed as maximum tumor growth inhibition in presence of docetaxel relative to control", "type": "functional", "summary_of_the_method": "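Xenografts dosed with oral inhibitor plus intravenous docetaxel. TGImax = 100(1 − Tv/Cv), from mean treated and control tumor volumes; TGD = 100(T/C − 1), from median times to reach 1 cm3. Group size 5 mice (NCI-H747, A549-FP3, EBC-1, OVCAR-5), 8 (NCI-H358), 10 (NCI-H1650).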"}, "[3]": {"test_system": "MOLT-4", "experiment": "Induction of apoptosis in human MOLT-4 cells assessed as increase in annexin V positive cells upto 500 nM incubated for 24 hrs by Annexin V staining based analysis", "type": "functional, cell-based", "summary_of_the_method": "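Molt-4 cells were preincubated for 1 h with or without Z-VAD-fmk (75 μM), then treated for 24 h with increasing concentrations. Phosphatidylserine exposure was measured by annexin V staining. Values are the mean of triplicate experiments ± SD.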"}, "[4]": {"target": "Apoptosis regulator Bcl-2 (Homo sapiens, UniProt P10415)", "sequence (P10415 whole entry)": "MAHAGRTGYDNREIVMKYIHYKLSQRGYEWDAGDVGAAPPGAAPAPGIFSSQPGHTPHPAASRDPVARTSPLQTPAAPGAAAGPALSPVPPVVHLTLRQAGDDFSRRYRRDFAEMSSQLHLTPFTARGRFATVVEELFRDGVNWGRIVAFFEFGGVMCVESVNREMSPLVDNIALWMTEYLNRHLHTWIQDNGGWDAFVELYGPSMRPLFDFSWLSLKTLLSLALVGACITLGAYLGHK", "experiment": "Binding affinity to Bcl-2 (unknown origin) assessed as dissociation constant incubated for 1 hrs by TR-FRET assay"}, "[5]": {"experiment": "Toxicity in po dosed SCID mouse assessed as tolerance in presence of docetaxel", "type": "organism-based", "details": "in vivo"}, "[6]": {"test_system": "MOLT-4", "experiment": "Induction of apoptosis in human MOLT-4 cells assessed as cytochrome C release from mitochondria upto 500 nM incubated for 4 hrs by immunoblot analysis", "type": "functional, cell-based", "summary_of_the_method": "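Molt-4 cells were treated for 4 h with increasing concentrations. Cytochrome c in the mitochondrial and cytosolic fractions was determined by immunoblotting.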"}, "[7]": {"test_system": "EBC-1", "experiment": "Antitumor activity against human EBC-1 cells xenografted in po dosed SCID-bg mouse assessed as tumor growth delay relative to control", "type": "functional"}, "[8]": {"test_system": "A549", "experiment": "Antitumor activity against 3 times passaged human A549 cells xenografted in po dosed SCID mouse assessed as tumor growth delay relative to control", "type": "functional"}, "[9]": {"test_system": "A549", "experiment": "Antitumor activity against 3 times passaged human A549 cells xenografted in po dosed SCID mouse assessed as maximum tumor growth inhibition relative to control", "type": "functional"}, "[10]": {"test_system": "MDA-MB-468", "experiment": "Induction of apoptosis in human MDA-MB-468 cells assessed as poly(ADP-ribose) polymerase cleavage incubated for 48 hrs in presence of docetaxel by immunoblot analysis", "type": "functional, cell-based"}, "[11]": {"test_system": "HCC1954", "experiment": "Induction of apoptosis in human HCC1954 cells assessed as accumulation of cells with sub-G0-G1 DNA content at 1 uM incubated for 48 hrs in presence of docetaxel by flow cytometric analysis", "type": "functional, cell-based"}, "[12]": {"test_system": "MDA-MB-231", "experiment": "Induction of apoptosis in LC3 positive human MDA-MB-231 cells assessed as accumulation of cells with sub-G0-G1 DNA content at 1 uM incubated for 48 hrs in presence of docetaxel by flow cytometric analysis", "type": "functional, cell-based"}, "[13]": {"test_system": "HCC1937", "experiment": "Induction of apoptosis in human HCC1937 cells assessed as accumulation of cells with sub-G0-G1 DNA content at 1 uM incubated for 48 hrs in presence of docetaxel by flow cytometric analysis", "type": "functional, cell-based"}, "[14]": {"test_system": "HCC1428", "experiment": "Induction of apoptosis in human HCC1428 cells assessed as accumulation of cells with sub-G0-G1 DNA content at 1 uM incubated for 48 hrs in presence of docetaxel by flow cytometric analysis", "type": "functional, cell-based"}, "[15]": {"test_system": "MDA-MB-231", "experiment": "Induction of apoptosis in human MDA-MB-231 cells assessed as accumulation of cells with sub-G0-G1 DNA content at 1 uM incubated for 48 hrs in presence of docetaxel by flow cytometric analysis", "type": "functional, cell-based"}, "[16]": {"test_system": "NCI-H1975", "experiment": "Synergistic antiproliferative activity against human NCI-H1975 cells assessed as reduction in cell viability by measuring bliss sum score incubated for 72 hrs in presence of docetaxel by CellTiter-Glo cell vaibility assay", "type": "functional"}, "[17]": {"test_system": "BT-20", "experiment": "Synergistic antiproliferative activity against human BT-20 cells assessed as reduction in cell viability by measuring bliss sum score incubated for 72 hrs in presence of docetaxel by CellTiter-Glo cell vaibility assay", "type": "functional"}, "[18]": {"test_system": "OVCAR-4", "experiment": "Antagonistic antiproliferative activity against human OVCAR-4 cells assessed as reduction in cell viability by measuring bliss sum score incubated for 72 hrs in presence of docetaxel by CellTiter-Glo cell vaibility assay", "type": "functional"}, "[19]": {"test_system": "HCC1143", "experiment": "Synergistic antiproliferative activity against human HCC1143 cells assessed as reduction in cell viability by measuring bliss sum score incubated for 72 hrs in presence of docetaxel by CellTiter-Glo cell vaibility assay", "type": "functional"}, "[20]": {"test_system": "NCI-H1650", "experiment": "Synergistic antiproliferative activity against human NCI-H1650 cells assessed as reduction in cell viability by measuring bliss sum score incubated for 72 hrs in presence of docetaxel by CellTiter-Glo cell vaibility assay", "type": "functional"}, "[21]": {"test_system": "T47D", "experiment": "Synergistic antiproliferative activity against human T47D cells assessed as reduction in cell viability by measuring bliss sum score incubated for 72 hrs in presence of docetaxel by CellTiter-Glo cell vaibility assay", "type": "functional"}, "[22]": {"test_system": "MCF7", "experiment": "Synergistic antiproliferative activity against human MCF7 cells expressing luciferase assessed as reduction in cell viability by measuring bliss sum score incubated for 72 hrs in presence of docetaxel by CellTiter-Glo cell vaibility assay", "type": "functional"}, "[23]": {"test_system": "NCI-H838", "experiment": "Synergistic antiproliferative activity against human NCI-H838 cells assessed as reduction in cell viability by measuring bliss sum score incubated for 72 hrs in presence of docetaxel by CellTiter-Glo cell vaibility assay", "type": "functional"}, "[24]": {"test_system": "HCC1937", "experiment": "Synergistic antiproliferative activity against human HCC1937 cells assessed as reduction in cell viability by measuring bliss sum score incubated for 72 hrs in presence of docetaxel by CellTiter-Glo cell vaibility assay", "type": "functional"}, "[25]": {"test_system": "NCI-H1703", "experiment": "Synergistic antiproliferative activity against human NCI-H1703 cells assessed as reduction in cell viability by measuring bliss sum score incubated for 72 hrs in presence of docetaxel by CellTiter-Glo cell vaibility assay", "type": "functional"}, "[26]": {"test_system": "MDA-MB-361", "experiment": "Synergistic antiproliferative activity against human MDA-MB-361 cells assessed as reduction in cell viability by measuring bliss sum score incubated for 72 hrs in presence of docetaxel by CellTiter-Glo cell vaibility assay", "type": "functional"}, "[27]": {"test_system": "EBC-1", "experiment": "Antagonistic antiproliferative activity against human EBC-1 cells assessed as reduction in cell viability by measuring bliss sum score incubated for 72 hrs in presence of docetaxel by CellTiter-Glo cell vaibility assay", "type": "functional"}, "[28]": {"test_system": "MDA-MB-231", "experiment": "Synergistic antiproliferative activity against LC3 positive human MDA-MB-231 cells assessed as reduction in cell viability by measuring bliss sum score incubated for 72 hrs in presence of docetaxel by CellTiter-Glo cell vaibility assay", "type": "functional"}, "[29]": {"test_system": "OVCAR-5", "experiment": "Synergistic antiproliferative activity against human OVCAR-5 cells assessed as reduction in cell viability by measuring bliss sum score incubated for 72 hrs in presence of docetaxel by CellTiter-Glo cell vaibility assay", "type": "functional"}}, "note": "The source made the active and inactive calls. No cut-off for these calls is given here."}
{"smiles": "Cc1c(-c2ccc(N3CCc4cccc(C(=O)Nc5nc6ccccc6s5)c4C3)nc2C(=O)O)cnn1CC12CC3CC(CC(C3)C1)C2", "values": [{"measurement": "Activity", "setting": "[1]", "value": 55, "unit": "%"}, {"measurement": "TGI", "setting": "[2]", "value": 57, "unit": "%"}, {"measurement": "Activity", "setting": "[3]", "value": "Active"}, {"measurement": "Ki", "setting": "[4]", "value": 6, "unit": "nM"}, {"measurement": "Activity", "setting": "[5]", "value": "Non-Toxic"}, {"measurement": "Activity", "setting": "[6]", "value": "Active"}, {"measurement": "Activity", "setting": "[7]", "value": 22, "unit": "%"}, {"measurement": "Activity", "setting": "[8]", "value": 108, "unit": "%"}, {"measurement": "TGI", "setting": "[9]", "value": 67, "unit": "%"}]}
{"smiles": "CC1(C)CCC(c2ccc(Cl)cc2)=C(CN2CCN(c3ccc(C(=O)NS(=O)(=O)c4ccc(N[C@H](CCN5CCOCC5)CSc5ccccc5)c(S(=O)(=O)C(F)(F)F)c4)cc3)CC2)C1", "note": "[NAVITOCLAX]", "values": [{"measurement": "Activity", "setting": "[10]", "value": "Active"}, {"measurement": "Activity", "setting": "[11]", "value": "Active"}, {"measurement": "Activity", "setting": "[12]", "value": "Active"}, {"measurement": "Activity", "setting": "[13]", "value": "Active"}, {"measurement": "Activity", "setting": "[14]", "value": "Active"}, {"measurement": "Activity", "setting": "[15]", "value": "Active"}]}
{"smiles": "CN(C)CC#Cc1ccc(OCCCc2sc(N3CCc4cccc(C(=O)Nc5nc6ccccc6s5)c4C3)nc2C(=O)O)c(F)c1", "note": "[A-1155463]", "values": [{"measurement": "Activity_index", "setting": "[16]", "value": 6}, {"measurement": "Activity_index", "setting": "[17]", "value": 260}, {"measurement": "Activity_index", "setting": "[18]", "value": -129}, {"measurement": "Activity_index", "setting": "[19]", "value": 195}, {"measurement": "Activity_index", "setting": "[20]", "value": 312}, {"measurement": "Activity_index", "setting": "[21]", "value": 250}, {"measurement": "Activity_index", "setting": "[22]", "value": 63}, {"measurement": "Activity_index", "setting": "[23]", "value": 128}, {"measurement": "Activity_index", "setting": "[24]", "value": 332}, {"measurement": "Activity_index", "setting": "[25]", "value": 29}, {"measurement": "Activity_index", "setting": "[26]", "value": 110}, {"measurement": "Activity_index", "setting": "[27]", "value": -103}, {"measurement": "Activity_index", "setting": "[28]", "value": 305}, {"measurement": "Activity_index", "setting": "[29]", "value": 706}]}
